The values that follow come from ChEMBL document CHEMBL1149618, “Selection, synthesis, and structure-activity relationship of tetrahydropyrido[4,3-d]pyrimidine-2,4-diones as human GnRH receptor antagonists” (Bioorg Med Chem, 2007).

Calls of active or inactive are those of the source. The calls are words filed in the database; no cut-off is given here. Some results are limits rather than exact numbers.

In experiment [1] the target is T1, Gonadotropin-releasing hormone receptor (Homo sapiens, UniProt P30968).
T1 sequence (P30968 whole entry): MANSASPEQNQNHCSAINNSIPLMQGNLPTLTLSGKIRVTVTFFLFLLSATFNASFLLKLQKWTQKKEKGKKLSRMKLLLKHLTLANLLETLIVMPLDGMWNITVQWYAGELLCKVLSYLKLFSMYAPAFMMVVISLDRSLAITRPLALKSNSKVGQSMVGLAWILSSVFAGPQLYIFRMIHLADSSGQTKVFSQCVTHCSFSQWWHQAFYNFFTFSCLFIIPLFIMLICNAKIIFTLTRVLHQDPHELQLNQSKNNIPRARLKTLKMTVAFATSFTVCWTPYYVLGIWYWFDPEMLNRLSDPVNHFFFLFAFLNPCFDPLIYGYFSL
Kind of experiment: (§1) Displacement of [125I]His5,D-Tyr6]GnRH from human cloned GnRH receptor transfected in COS7 cells. It is filed as cell-based, COS-7. The method in brief: (§2)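 Competition binding against the radiolabelled GnRH agonist at the cloned human GnRH receptor, following a previously published method. Only compounds above 85% UV purity at 220 and 254 nm by LC–MS were assayed. Each compound was tested at least twice.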

For experiment [2], the target named is T2, Gonadotropin-releasing hormone receptor (Homo sapiens) (UniProt P30968).
T2 sequence (whole entry): T1 sequence (P30968 whole entry)
The description is as §1. It is filed as cell-based. Conditions: COS-7. The method in brief:
as §2

By Ki is commonly meant a dissociation constant, usually derived from enzyme kinetics or from competition with a known ligand. `Cc1ccc(CN2CCc3c(c(=O)n(CC4CCCNC4)c(=O)n3Cc3c(F)cccc3F)C2)c(C)c1` (centres undefined) registered an inhibition constant Ki in experiment [1] of 2450 nM. This counts as single-digit micromolar.

With `CN(CCc1ccccn1)CCn1c(=O)c2c(n(Cc3c(F)cccc3F)c1=O)CCN(Cc1ccccc1)C2`, in experiment [1], affinity was put at a Ki of 990 nM. In turn, `COc1cccc(-n2c(=O)c3c(n(Cc4c(F)cccc4F)c2=O)CN(CCc2c[nH]c4ccccc24)CC3)c1` yielded a Ki in experiment [1] of 2200 nM. This Ki lies about 2.2-fold higher than the previous one.

In experiment [1], `Cc1ccc(CN2CCc3c(c(=O)n(CC4CCCN(CCc5ccccn5)C4)c(=O)n3Cc3c(F)cccc3F)C2)c(C)c1` (centres undefined) returned an inhibition constant Ki of 600 nM. Same read-out and setting: in the case of `CCc1ccc(CN2CCc3c(c(=O)n(CCN(C)CCc4ccccn4)c(=O)n3Cc3c(F)cccc3F)C2)cc1` it was 20 nM; in that of `CN(CCc1ccccn1)CCn1c(=O)c2c(n(Cc3c(F)cccc3F)c1=O)CCN(CCc1c[nH]c3ccccc13)C2`, 515 nM; in that of `Cc1ccc(CN2CCc3c(c(=O)n(CC4CCCN(CC(C)C)C4)c(=O)n3Cc3c(F)cccc3F)C2)c(C)c1` (centres undefined), over 10000 nM.

Consider `CN(CCc1ccccn1)CCn1c(=O)c2c(n(Cc3c(F)cccc3F)c1=O)CCN(Cc1ccc(S(C)(=O)=O)cc1)C2`, for which the Ki in experiment [1] is 805 nM.

`Cc1ccc(CN2CCc3c(c(=O)n(CC4CCCCN4C4CCCC4)c(=O)n3Cc3c(F)cccc3F)C2)c(C)c1` (centres undefined) registered an inhibition constant (Ki) in experiment [1] of 520 nM. The molecule `Cc1ccc(CN2CCc3c(c(=O)n(CC4CCCN(Cc5ccccn5)C4)c(=O)n3Cc3c(F)cccc3F)C2)c(C)c1` (centres undefined) came in with an inhibitory constant (Ki) in experiment [1] of 490 nM. In turn, `CN(CCc1ccccn1)CCn1c(=O)c2c(n(Cc3c(F)cccc3F)c1=O)CCN(Cc1ccc(C(C)(C)C)cc1)C2` came in with an inhibition constant (Ki) in experiment [1] of 300 nM. Compared with the last molecule, the Ki is about 1.6-fold lower. On the same count and under the same terms, to `CN[C@@H](Cn1c(=O)c2c(n(Cc3c(F)cccc3F)c1=O)CCN(Cc1ccc(Cl)cc1)C2)c1ccccc1` belongs 45 nM. With `Cc1ccc(CN2CCc3c(c(=O)n(CCN(C)CCc4ccccn4)c(=O)n3Cc3c(F)cccc3F)C2)c(C)c1`, the affinity in experiment [1], expressed as Ki, was 5 nM.

`O=c1c2c(n(Cc3c(F)cccc3F)c(=O)n1C[C@@H]1CCCCN1CCc1ccccn1)CCN(Cc1ccc(Cl)cc1)C2` came in with a Ki in experiment [1] of 2410 nM. Turning to `Cc1c(CN2CCc3c(c(=O)n(CCN(C)CCc4ccccn4)c(=O)n3Cc3ccccc3)C2)sc2ccccc12`, in experiment [1], the affinity corresponds to a Ki of 305 nM. Compared with the last molecule, the Ki is about 7.9-fold lower. The molecule `CN(C)[C@@H](Cn1c(=O)c2c(n(Cc3c(F)cccc3F)c1=O)CCN(Cc1ccc(Cl)cc1)C2)c1ccccc1` registered a Ki in experiment [1] of 70 nM. This Ki lies about 4.4-fold lower than the previous one.

`CN(CCc1ccccn1)CCn1c(=O)c2c(n(Cc3c(F)cccc3F)c1=O)CCN(Cc1nc3ccccc3n1C)C2` yielded an inhibitory constant (Ki) in experiment [1] of over 10000 nM. The same measure, in the same setting: to `O=c1c2c(n(Cc3c(F)cccc3F)c(=O)n1C[C@H]1CCCCN1CCc1ccccn1)CCN(Cc1ccc(Cl)cc1)C2` belongs 30 nM. Regarding `Cc1ccc(CN2CCc3c(c(=O)n(CC4CCCCN4)c(=O)n3Cc3c(F)cccc3F)C2)c(C)c1` (centres undefined), the Ki in experiment [1] is over 10000 nM. In turn, `Cc1ccccc1CN1CCc2c(c(=O)n(CCN(C)CCc3ccccn3)c(=O)n2Cc2c(F)cccc2F)C1` yielded a Ki in experiment [1] of 85 nM.

`COc1cccc(-n2c(=O)c3c(n(Cc4c(F)cccc4F)c2=O)CN(Cc2ccccc2OC)CC3)c1` showed a Ki in experiment [1] of 980 nM. This Ki lies about 12-fold higher than the previous one.

`Cc1c(CN2CCc3c(c(=O)n(CCN(C)CCc4ccccn4)c(=O)n3Cc3c(F)cccc3C(F)(F)F)C2)sc2ccccc12` displayed a Ki in experiment [1] of 10 nM.

In experiment [1], `COc1cccc(-n2c(=O)c3c(n(Cc4c(F)cccc4F)c2=O)CN(Cc2ccc(-n4ccnc4)cc2)CC3)c1` yielded a Ki of 540 nM. As to `CN(CCc1ccccn1)CCn1c(=O)c2c(n(Cc3c(F)cccc3F)c1=O)CCN(Cc1ccc(Cl)cc1)C2`, in experiment [1], the Ki was determined as 17 nM. This Ki is about 32-fold lower than that of the molecule before.

In experiment [1], `O=c1c2c(n(Cc3c(F)cccc3F)c(=O)n1C[C@H]1CCCN1C1CCCC1)CCN(Cc1ccc(Cl)cc1)C2` had an inhibition constant (Ki) of 1370 nM. Take `Cc1ccc(CN2CCc3c(c(=O)n(CC4CCCN(C)C4)c(=O)n3Cc3c(F)cccc3F)C2)c(C)c1` (centres undefined): the inhibition constant (Ki) in experiment [1] was over 10000 nM.

`COc1cccc(-n2c(=O)c3c(n(Cc4c(F)cccc4F)c2=O)CN(Cc2ccccc2)CC3)c1` yielded a Ki in experiment [1] of 1290 nM. In experiment [1], `CN(CCc1ccccn1)CCn1c(=O)c2c(n(Cc3c(F)cccc3F)c1=O)CCN(Cc1ccc(Cl)c(Cl)c1)C2` showed an inhibitory constant (Ki) of 255 nM. Take `Cc1c(CN2CCc3c(c(=O)n(CCN(C)CCc4ccccn4)c(=O)n3CC3CCCCC3)C2)sc2ccccc12`: in experiment [1], the affinity, expressed as Ki, was 380 nM.

In experiment [1], `O=c1c2c(n(Cc3c(F)cccc3F)c(=O)n1C[C@H]1CCCN1)CCN(Cc1ccc(Cl)cc1)C2` returned an inhibition constant (Ki) of over 10000 nM. As to `CCc1ccc(CN2CCc3c(c(=O)n(CCN(C)C)c(=O)n3Cc3c(F)cccc3F)C2)cc1`, the Ki in experiment [1] came out at 1400 nM. In turn, `Cc1cc(Cl)ccc1CN1CCc2c(c(=O)n(CCN(C)CCc3ccccn3)c(=O)n2Cc2c(F)cccc2F)C1` registered an inhibition constant Ki in experiment [1] of 5 nM. This Ki lies about 280-fold lower than the previous one. `Cc1ccc(CN2CCc3c(c(=O)n(CCN(C)CC(C)C)c(=O)n3Cc3c(F)cccc3F)C2)c(C)c1` yielded a Ki in experiment [1] of 1800 nM. The molecule `COc1cccc(-n2c(=O)c3c(n(Cc4c(F)cccc4F)c2=O)CN(Cc2ccc(C)cc2)CC3)c1` came in with an inhibition constant (Ki) in experiment [1] of over 10000 nM. Molecule `Cc1c(CN2CCc3c(c(=O)n(CCN(C)CCc4ccccn4)c(=O)n3C)C2)sc2ccccc12` returned a Ki in experiment [1] of over 10000 nM. Consider `CN(CCc1ccccn1)CCn1c(=O)c2c(n(Cc3c(F)cccc3F)c1=O)CCN(Cc1ccc(C(F)(F)F)cc1)C2`, for which, in experiment [1], affinity was put at a Ki of 30 nM. This counts as double-digit nanomolar. In experiment [1], `CN(CCc1ccccn1)CCn1c(=O)c2c(n(Cc3c(F)cccc3F)c1=O)CCN(Cc1cccc(Cl)c1)C2` returned a Ki of 850 nM. Turning to `COc1cccc(-n2c(=O)c3c(n(Cc4c(F)cccc4F)c2=O)CN(Cc2ccncc2)CC3)c1`, the inhibition constant Ki in experiment [1] came out at 1580 nM.

`Cc1c(CN2CCc3c(c(=O)n(CCN(C)CCc4ccccn4)c(=O)n3Cc3ccccc3F)C2)sc2ccccc12` gave an inhibitory constant (Ki) in experiment [1] of 80 nM. This Ki lies about 20-fold lower than the previous one. `Cc1ccc(CN2CCc3c(c(=O)n(CCN(C)CCc4ccccn4)c(=O)n3Cc3c(F)cccc3F)C2)cc1`: in experiment [1], the affinity corresponds to a Ki of 35 nM.

In experiment [1], `Cc1c(CN2CCc3[nH]c(=O)n(CCN(C)CCc4ccccn4)c(=O)c3C2)sc2ccccc12` showed an inhibition constant (Ki) of over 10000 nM.

Consider `CN(CCc1ccccn1)CCn1c(=O)c2c(n(Cc3c(F)cccc3F)c1=O)CCNC2`, for which the inhibition constant Ki in experiment [1] is over 10000 nM.

Regarding `O=c1c2c(n(Cc3c(F)cccc3F)c(=O)n1C[C@H]1CCCN1CCc1ccccn1)CCN(Cc1ccc(Cl)cc1)C2`, the affinity in experiment [1] corresponds to a Ki of 10 nM. For `COc1cccc(-n2c(=O)c3c(n(Cc4c(F)cccc4F)c2=O)CNCC3)c1`, the affinity in experiment [1], expressed as Ki, was 970 nM. For the molecule `COc1ccccc1CN1CCc2c(c(=O)n(CCN(C)CCc3ccccn3)c(=O)n2Cc2c(F)cccc2F)C1`, the outcome in experiment [2] was inactive. In experiment [1], `Cc1ccc(CN2CCc3c(c(=O)n(CCN(C)Cc4ccccn4)c(=O)n3Cc3c(F)cccc3F)C2)c(C)c1` had a Ki of 180 nM. This lies in the sub-micromolar range. `O=c1c2c(n(Cc3c(F)cccc3F)c(=O)n1C[C@H]1CCCN1Cc1ccccn1)CCN(Cc1ccc(Cl)cc1)C2` displayed an inhibitory constant (Ki) in experiment [1] of 20 nM. Against the preceding molecule, the Ki is about 9-fold lower. `Cc1ccc(CN2CCc3c(c(=O)n(CC4CCCCN4Cc4ccccn4)c(=O)n3Cc3c(F)cccc3F)C2)c(C)c1` (centres undefined) displayed an inhibitory constant (Ki) in experiment [1] of 25 nM. `Cc1ccc(CN2CCc3c(c(=O)n(CC4CCCCN4C)c(=O)n3Cc3c(F)cccc3F)C2)c(C)c1` (centres undefined) had a Ki in experiment [1] of 1710 nM. Compared with the last molecule, the Ki is about 68-fold higher.

Take `CCSc1ccc(CN2CCc3c(c(=O)n(CCN(C)CCc4ccccn4)c(=O)n3Cc3c(F)cccc3F)C2)cc1`: the Ki in experiment [1] is 15 nM. This Ki is about 110-fold lower than that of the molecule before. On the same count and under the same terms, to `COc1ccc(CN2CCc3c(c(=O)n(CCN(C)CCc4ccccn4)c(=O)n3Cc3c(F)cccc3F)C2)cc1` belongs 100 nM.

In experiment [1], `CN(CCc1ccccn1)CCn1c(=O)c2c(n(Cc3c(F)cccc3F)c1=O)CCN(Cc1ccc(-n3ccnc3)cc1)C2` registered a Ki of over 10000 nM.

As to `Cc1ccc(CN2CCc3c(c(=O)n(CC4CCCN(C5CCCC5)C4)c(=O)n3Cc3c(F)cccc3F)C2)c(C)c1` (centres undefined), the Ki in experiment [1] was 2580 nM. In experiment [1], `Cc1ccc(CN2CCc3c(c(=O)n(CC4CCCCN4Cc4ccccc4)c(=O)n3Cc3c(F)cccc3F)C2)c(C)c1` (centres undefined) yielded a Ki of 945 nM.

With `Cc1ccc(CN2CCc3c(c(=O)n(CC4CCCCN4CC(C)C)c(=O)n3Cc3c(F)cccc3F)C2)c(C)c1` (centres undefined), in experiment [1], the Ki is 2590 nM.

`Cc1c(CN2CCc3c(c(=O)n(CCN(C)CCc4ccccn4)c(=O)n3Cc3c(F)cccc3F)C2)sc2ccccc12` had a Ki in experiment [1] of 15 nM. As for `CN(CCc1ccccn1)CCn1c(=O)c2c(n(Cc3c(F)cccc3F)c1=O)CCN(Cc1ccncc1)C2`, in experiment [1], the Ki is over 10000 nM. In experiment [1], `Cc1ccc(CN2CCc3c(c(=O)n(CC4CCCN(Cc5ccccc5)C4)c(=O)n3Cc3c(F)cccc3F)C2)c(C)c1` (centres undefined) had a Ki of 160 nM. The molecule `CSc1ccc(CN2CCc3c(c(=O)n(CCN(C)CCc4ccccn4)c(=O)n3Cc3c(F)cccc3F)C2)cc1` registered a Ki in experiment [1] of 10 nM.
